Test results reported in ChEMBL document CHEMBL4613265, “Novel Human Neutral Sphingomyelinase 2 Inhibitors as Potential Therapeutics for Alzheimer's Disease” (J Med Chem, 2020).

Experiments:
[1] = Stability in human liver microsomes assessed as parent compound remaining at 1 uM measured after 60 mins in absence of NADPH by LC-MS/MS analysis; format: ADME, Microsome; details: for remaining at 1 h, 1 µM: liver microsomes, read-out: Stability
In short: (§1)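 Cofactor-free control for cofactor-independent degradation. Mouse or human liver microsomes at 0.2 mg/mL, 1 μM compound (final), 100 mM potassium phosphate at pH 7.4, no NADPH regenerating system. Adding microsomes started the reaction; run in triplicate. Sampled at 60 min and quenched with three volumes of ice-cold acetonitrile spiked with internal standard.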

[2] = Stability in mouse liver microsomes assessed as parent compound remaining at 1 uM measured after 60 mins in absence of NADPH by LC-MS/MS analysis; format: ADME, Microsome; details: for remaining at 1 h, 1 µM: liver microsomes, read-out: Stability; in short: as §1
[3] = Stability in mouse liver microsomes assessed as CYP450-mediated metabolism by measuring parent compound remaining at 1 uM measured after 60 mins in presence of NADPH generating system by LC-MS/MS analysis; format: ADME; details: 1 h
In short: (§2)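 Liver microsomes from mouse or human, 0.2 mg/mL, with 1 μM compound (final) in 100 mM potassium phosphate at pH 7.4. Adding microsomes started the reaction; triplicates. After 60 min, quenched with 3 volumes of ice-cold acetonitrile containing internal standard.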

Cytochrome P450 = experiment: Stability in human liver microsomes assessed as CYP450-mediated metabolism by measuring parent compound remaining at 1 uM measured after 60 mins in presence of NADPH generating system by LC-MS/MS analysis; format: ADME; details: 1 h; in short: as §2

Row | Compound | remaining at 1 h, 1 µM [1] [%] | remaining at 1 h, 1 µM [2] [%] | Parent compound remaining [3] [%] | Stability (Cytochrome P450) [%] | Stability ([1]; microsomes, 1 h, 1 µM) | Stability ([2]; microsomes, 1 h, 1 µM)
1 | COc1cc(-c2c(C)nc3c(N4CC[C@@H](NC(C)=O)C4)cc(C)nn23)cc(OC)c1OC | > 95 | > 95 |  |  |  | 
2 | COc1ccc(-c2c(C)nc3c(N4CC[C@@H](SC(C)=O)C4)cc(C)nn23)cc1OC | > 95 | > 95 | 8 | 11 |  | 
3 | CC(=O)N[C@@H]1CCN(c2cc(C)nn3c(-c4ccc5cc[nH]c5c4)c(C)nc23)C1 | > 95 | > 95 |  |  |  | 
4 | COc1ccc(-c2c(C)nc3c(N4CC[C@@H](NC(C)=O)C4)cc(C)nn23)cn1 | > 95 | > 95 |  |  |  | 
5 | CC(=O)N[C@@H]1CCN(c2cc(C)nn3c(-c4ccco4)c(C)nc23)C1 | > 95 | > 95 |  |  |  | 
6 | COc1ccc(-c2c(C)nc3c(N4CCC(F)(F)C4)cc(C)nn23)cc1OC | > 95 | > 95 |  |  |  | 
7 | COc1cc(-c2c(C)nc3c(N4CC[C@@H](NC(C)=O)C4)cc(C)nn23)ccc1F | > 95 | > 95 |  |  |  | 
8 | CC(=O)N[C@@H]1CCN(c2cc(C)nn3c(-c4cccc(N5CCOCC5)c4)c(C)nc23)C1 | > 95 | > 95 |  |  |  | 
9 | COc1ccc(-c2c(C)nc3c(N4CC[C@@H](N)C4)cc(C)nn23)cc1OC | > 95 | > 95 |  |  |  | 
10 | COc1ccc(-c2c(C)nc3c(N4CC[C@@H](NC(=O)Nc5ccccc5)C4)cc(C)nn23)cc1OC | > 95 | > 95 | 87 | 90 |  | 
11 | CC(=O)N[C@@H]1CCN(c2cc(C)nn3c(-c4ccc(OC(F)(F)F)cc4)c(C)nc23)C1 | > 95 | > 95 | 72 | 114 |  | 
12 | COc1ccc(-c2c(C)nc3c(N4CC[C@@H](OC(C)=O)C4)cc(C)nn23)cc1OC | > 95 | > 95 |  |  |  | 
13 | COc1ccc(-c2c(C)nc3c(N4CC[C@@H](NC(=O)NC(C)C)C4)cc(C)nn23)cc1OC | > 95 | > 95 |  |  |  | 
14 | COc1ccc(-c2c(C)nc3c(N4CC[C@@H](NS(=O)(=O)c5ccc(NC(C)=O)cc5)C4)cc(C)nn23)cc1OC | > 95 | > 95 |  |  |  | 
15 | COc1ccc(-c2c(C)nc3c(N4CC[C@@H](NS(=O)(=O)c5ccc(C#N)cc5)C4)cc(C)nn23)cc1OC | > 95 | > 95 |  |  |  | 
16 | COc1ccc(-c2c(C)nc3c(N4CC[C@@H](NS(N)(=O)=O)C4)cc(C)nn23)cc1OC | > 95 | > 95 |  |  |  | 
17 | COc1ccc(-c2c(C)nc3c(N4CC[C@@H](NC(=O)Cc5ccccc5)C4)cc(C)nn23)cc1OC | > 95 | > 95 |  |  |  | 
18 | COc1ccc(-c2c(C)nc3c(N4CC[C@@H](NC(=O)OCc5ccccc5)C4)cc(C)nn23)cc1OC | > 95 | > 95 |  |  |  | 
19 | COc1ccc(-c2c(C)nc3c(N4CC[C@@H](NC(C)=O)C4)ccnn23)cc1OC | > 95 | > 95 |  |  |  | 

Row | Compound | remaining at 1 h, 1 µM [1] [%] | remaining at 1 h, 1 µM [2] [%] | Parent compound remaining [3] [%] | Stability (Cytochrome P450) [%] | Stability ([1]; microsomes, 1 h, 1 µM) | Stability ([2]; microsomes, 1 h, 1 µM)
20 | CSc1ccc(-c2c(C)nc3c(N4CC[C@@H](NC(C)=O)C4)cc(C)nn23)cc1 | > 95 | > 95 | 32 | 84 |  | 
21 | COc1ccc(-c2c(C)nc3c(N4CC[C@@H](NC(=O)COc5ccccc5)C4)cc(C)nn23)cc1OC | > 95 | > 95 |  |  |  | 
22 | COc1ccc(-c2c(C)nc3c(N4CC[C@@H](N=[N+]=[N-])C4)cc(C)nn23)cc1OC | > 95 | > 95 |  |  |  | 
23 | COc1ccc(-c2c(C)nc3c(N4CC[C@@H](NS(=O)(=O)c5ccc(Cl)cc5)C4)cc(C)nn23)cc1OC | > 95 | > 95 | 7 | 32 |  | 
24 | CC(=O)N[C@@H]1CCN(c2cc(C)nn3c(-c4cccc(S(=O)(=O)N(C)C)c4)c(C)nc23)C1 | > 95 | > 95 |  |  |  | 
25 | COc1ccc(-c2c(C)nc3c(N4CC[C@@H](NS(=O)(=O)c5cccs5)C4)cc(C)nn23)cc1OC | > 95 | > 95 | 78 | 95 |  | 
26 | COc1ccc(-c2c(C)nc3c(N4CCN(C(=O)OC(C)(C)C)C4)cc(C)nn23)cc1OC | > 95 | > 95 |  |  |  | 
27 | CCN(CCNC(C)=O)c1cc(C)nn2c(-c3ccc(OC)c(OC)c3)c(C)nc12 | > 95 | > 95 |  |  |  | 
28 | COc1ccc(-c2c(C)nc3c(N4CCOCC4)cc(C)nn23)cc1OC | > 95 | > 95 |  |  |  | 
29 | COc1ccc(-c2c(C)nc3c(N4CCN(C(=O)OC(C)(C)C)CC4)cc(C)nn23)cc1OC | > 95 | > 95 |  |  |  | 
30 | COc1ccc(-c2c(C)nc3c(N4CC[C@@H](O)C4)cc(C)nn23)cc1OC | > 95 | > 95 |  |  |  | 
31 | COc1ccc(-c2c(C)nc3c(N4CC[C@@H](NS(C)(=O)=O)C4)cc(C)nn23)cc1OC | > 95 | > 95 |  |  |  | 
32 | COc1ccc(-c2c(C)nc3c(N4CCN(C(C)=O)CC4)cc(C)nn23)cc1OC | > 95 | > 95 |  |  |  | 
33 | COc1ccc(-c2c(C)nc3c(N4CC=CC4)cc(C)nn23)cc1OC | > 95 | > 95 |  |  |  | 
34 | COc1ccc(-c2c(C)nc3c(N4CC[C@@H](F)C4)cc(C)nn23)cc1OC | > 95 | > 95 |  |  |  | 
35 | COc1ccc(-c2c(C)nc3c(N4CC[C@@H](NC(=O)C(F)(F)F)C4)cc(C)nn23)cc1OC | > 95 | > 95 | 117 | 113 |  | 
36 | COc1ccc(-c2c(C)nc3c(N4CC[C@@H](NC(=O)[C@@H](OC)c5ccccc5)C4)cc(C)nn23)cc1OC | > 95 | > 95 |  |  |  | 
37 | COc1ccc(-c2c(C)nc3c(N4CC[C@@H](NS(=O)(=O)C(C)C)C4)cc(C)nn23)cc1OC | > 95 | > 95 |  |  |  | 
38 | CC(=O)N[C@@H]1CCN(c2cc(C)nn3c(-c4nccs4)c(C)nc23)C1 | > 95 | > 95 |  |  |  | 

Row | Compound | remaining at 1 h, 1 µM [1] [%] | remaining at 1 h, 1 µM [2] [%] | Parent compound remaining [3] [%] | Stability (Cytochrome P450) [%] | Stability ([1]; microsomes, 1 h, 1 µM) | Stability ([2]; microsomes, 1 h, 1 µM)
39 | COc1ccc(-c2c(C)nc3c(N4CC[C@H](O)C4)cc(C)nn23)cc1OC | > 95 | > 95 |  |  |  | 
40 | CC(=O)N[C@@H]1CCN(c2cc(C)nn3c(-c4ccccc4)c(C)nc23)C1 | > 95 | > 95 |  |  |  | 
41 | COc1ccc(-c2c(C)nc3c(N4CC[C@@H](NS(=O)(=O)c5ccccc5)C4)cc(C)nn23)cc1OC | > 95 | > 95 | 20 | 43 |  | 
42 | CC(=O)N[C@@H]1CCN(c2cc(C)nn3c(-c4ccc(C#N)cc4)c(C)nc23)C1 | > 95 | > 95 |  |  |  | 
43 | COc1ccc(-c2c(C)nc3c(N4CC[C@@H](NC(=O)OC5CCCCC5)C4)cc(C)nn23)cc1OC | > 95 | > 95 |  |  |  | 
44 | CC(=O)N[C@@H]1CCN(c2cc(C)nn3c(-c4cccs4)c(C)nc23)C1 | > 95 | > 95 | 28 | 50 |  | 
45 | COc1ccc(-c2c(C)nc3c(N4CC[C@@H](NS(=O)(=O)c5ccc(C(C)=O)cc5)C4)cc(C)nn23)cc1OC | > 95 | > 95 | 5 | 12 |  | 
46 | COc1ccc(-c2c(C)nc3c(N4CC[C@@H](NC(C)=O)C4)cc(C)nn23)cc1F | > 95 | > 95 |  |  |  | 
47 | COc1ccc(-c2c(C)nc3c(N4CC[C@@H](NC(=O)Oc5cccc(C)c5)C4)cc(C)nn23)cc1OC | > 95 | > 95 |  |  |  | 
48 | COc1ccc(-c2c(C)nc3c(N4CC[C@@H](N5CCOCC5)C4)cc(C)nn23)cc1OC | > 95 | > 95 |  |  |  | 
49 | COc1ccc(-c2c(C)nc3c(N4CCCC4)cc(C)nn23)cc1OC | > 95 | > 95 | 1 | 58 |  | 
50 | COc1ccc(-c2c(C)nc3c(N4CCN(C(=O)C5CCCCC5)CC4)cc(C)nn23)cc1OC | > 95 | > 95 |  |  |  | 
51 | COc1ccc(-c2c(C)nc3c(N4CC[C@@H](n5cc(-c6ccccc6)nn5)C4)cc(C)nn23)cc1OC |  |  |  |  | Unstable | Unstable
52 | COc1ccc(-c2c(C)nc3c(N4CC[C@@H](NC(=O)Oc5ccc6ccccc6c5)C4)cc(C)nn23)cc1OC | > 95 | > 95 |  |  |  | 
53 | COc1ccc(-c2c(C)nc3c(N4CC[C@@H](NC(C)=O)C4)cc(Cl)nn23)cc1OC | > 95 | > 95 |  |  |  | 
54 | CC(=O)N[C@@H]1CCN(c2cc(C)nn3cc(C)nc23)C1 | > 95 | > 95 |  |  |  | 
55 | CC(=O)N[C@@H]1CCN(c2cc(C)nn3c(-c4ccc(C(F)(F)F)cc4)c(C)nc23)C1 | > 95 | > 95 |  |  |  | 
56 | COc1ccc(-c2c(C)nc3c(N4CC[C@@H](NC(=O)c5ccccc5)C4)cc(C)nn23)cc1OC | > 95 | > 95 |  |  |  | 
